Assay results from ChEMBL document CHEMBL3244172, “Easily hydrolyzable, water-soluble derivatives of (+/-)-alpha-5-[1-(indol-3-yl)ethyl]-2-methylamino-delta2-thiazoline-4-one, a novel antiviral compound” (J Med Chem, 1979).

Legend:
Influenza A virus [1] = experiment: Antiviral activity against Influenza A virus Port Chalmers/1/73 (H3N2) infected in MDCK cells at 1 mg/ml by agar diffusion method; type: functional; conditions: read-out: DIZ
How it was run: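 Agar diffusion: compounds were diluted to 1 mg/mL in Eagle's MEM from stocks of 10 mg/mL in water or 100 mg/mL in DMSO. 0.02 mL went into 6 mm wells cut in the agar overlay above infected monolayers (influenza in MDCK, Coxsackie B1 in HeLa). Read-out was the diameter (mm) of the plaque-free inhibition zone around each well.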

Influenza A virus [2] = experiment: Antiviral activity against Influenza A virus Port Chalmers/1/73 (H3N2) infected in MDCK cells assessed as plaque reduction after 3 days by agar diffusion method; type: functional
How it was run: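 Plaque reduction: varying compound concentrations were put in the agar overlay above infected monolayers. Coxsackie B1/HeLa was incubated 42 h at 37 °C; influenza/MDCK 3 days at 33 °C. PDD50 is the lowest concentration giving ≥50% fewer plaques than untreated controls.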

Mustela putorius furo [3] = experiment: Toxicity in ferret infected with Influenza A virus Port Chalmers/1/73 (H3N2) assessed as change in body weight at 7 mg/kg administered intranasally 7 times on day 0 and 9 times on day 1 to day 3 measured after 7 days relative to untreated control; type: organism-based; set-up: dose 7 mg/kg; conditions: in vivo, inhaled_or_intranasal, 168 h
How it was run: (§1)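 Infected ferrets (700–1500 g, groups of three, untreated controls) were dosed intranasally each hour with 0.2 mL of a 50 mg/mL solution in distilled water: 7 doses on day 0 and 9 on days +1 to +3. Body weight was recorded throughout and expressed as % change.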

Mustela putorius furo [4] = experiment: Toxicity in ferret infected with Influenza A virus Port Chalmers/1/73 (H3N2) assessed as change in body weight at 14 mg/kg administered intranasally 7 times on day 0 and 9 times on day 1 to day 3 measured after 7 days relative to untreated control; type: organism-based; set-up: dose 14 mg/kg; conditions: in vivo, inhaled_or_intranasal, 168 h; how it was run: as §1
Mustela putorius furo [5] = experiment: Toxicity in ferret infected with Influenza A virus Port Chalmers/1/73 (H3N2) assessed as change in body weight at 13 mg/kg administered intranasally 7 times on day 0 and 9 times on day 1 to day 3 measured after 7 days relative to untreated control; type: organism-based; set-up: dose 13 mg/kg; conditions: in vivo, inhaled_or_intranasal, 168 h; how it was run: as §1
Influenza A virus [6] = experiment: Antiviral activity against Influenza A virus Port Chalmers/1/73 (H3N2) infected in ferret assessed as reduction in rectal temperature at 7 to 14 mg/kg administered intranasally 7 times on day 0 and 9 times on day 1 to day 3 relative to untreated control; type: functional; conditions: dose mg/kg 7-14
How it was run: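 Ferrets (700–1500 g), three per group, infected intranasally on day 0 with influenza A/Port Chalmers/1/73 (H3N2). Dosed 0.2 mL of 50 mg/mL solution in distilled water by intranasal instillation, unanaesthetized, starting 2 h post-infection and repeated hourly. Untreated and ribavirin-treated groups served as controls. Rectal temperature readings >39.5 °C and >40.0 °C were counted on days +1 to +4.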

Influenza A virus [7] = experiment: (§2) Antiviral activity against Influenza A virus Port Chalmers/1/73 (H3N2) infected in ferret assessed as reduction in viral excretion by measuring hemagglutination units per ml at 7 mg/kg administered intranasally 7 times on day 0 and 9 times on day 1 to day 3 measured on day 3 relative to untreated control; type: functional
How it was run: (§3)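 Ferrets (700–1500 g, groups of three, untreated control group) were infected intranasally on day 0. Unanaesthetized animals received 0.2 mL of a 50 mg/mL solution in distilled water intranasally, from 2 h post-infection, hourly: 7 doses on day 0 and 9 daily on days +1 to +3. Nasal washings were titrated for hemagglutination with 0.5% washed chicken erythrocytes (HAU/mL) on days +2 to +4.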

Influenza A virus [8] = experiment: as §2, with “day 2” for “day 3”; type: functional; how it was run: as §3
Influenza A virus [9] = experiment: as §2, with “on day 4 relative to” for “on day 3 relative to”; type: functional; how it was run: as §3
Influenza A virus [10] = experiment: as §2, with “at 13” for “at 7”, “day 2” for “day 3”; type: functional; how it was run: as §3
Influenza A virus [11] = experiment: as §2, with “at 13” for “at 7”; type: functional; how it was run: as §3
Influenza A virus [12] = experiment: as §2, with “ml at 13 mg/kg administered” for “ml at 7 mg/kg administered”, “on day 4 relative to” for “on day 3 relative to”; type: functional; how it was run: as §3
Influenza A virus [13] = experiment: as §2, with “at 14” for “at 7”, “day 2” for “day 3”; type: functional; how it was run: as §3
Influenza A virus [14] = experiment: as §2, with “at 14” for “at 7”; type: functional; how it was run: as §3
Influenza A virus [15] = experiment: as §2, with “ml at 14 mg/kg administered” for “ml at 7 mg/kg administered”, “on day 4 relative to” for “on day 3 relative to”; type: functional; how it was run: as §3
[16] = Cytotoxicity against MDCK cells infected with Influenza A virus Port Chalmers/1/73 (H3N2) after 3 days by carbol fuchsin staining-based assay; type: cell-based, Canis lupus familiaris; conditions: dog
How it was run: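 MDCK monolayers infected with influenza had compound in the agar overlay and were incubated 3 days at 33 °C. Monolayers were stained with carbol fuchsin or neutral red. MCC is the lowest concentration causing morphological cell abnormalities.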

Mustela putorius furo [17] = experiment: Toxicity in ferret infected with Influenza A virus Port Chalmers/1/73 (H3N2) assessed as change in body weight at 8 mg/kg administered intranasally 7 times on day 0 and 9 times on day 1 to day 3 measured after 7 days relative to untreated control; type: organism-based; set-up: dose 8 mg/kg; conditions: in vivo, inhaled_or_intranasal, 168 h; how it was run: as §1
Mustela putorius furo [18] = experiment: Toxicity in ferret infected with Influenza A virus Port Chalmers/1/73 (H3N2) assessed as change in body weight at 16 mg/kg administered intranasally 7 times on day 0 and 9 times on day 1 to day 3 measured after 7 days relative to untreated control; type: organism-based; set-up: dose 16 mg/kg; conditions: in vivo, inhaled_or_intranasal, 168 h; how it was run: as §1
Influenza A virus [19] = experiment: Antiviral activity against Influenza A virus Port Chalmers/1/73 (H3N2) infected in ferret assessed as reduction in rectal temperature at 8 to 16 mg/kg administered intranasally 7 times on day 0 and 9 times on day 1 to day 3 relative to untreated control; type: functional; conditions: dose mg/kg 8-16
How it was run: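 Infected ferrets (700–1500 g, groups of three, untreated controls) received hourly intranasal 0.2 mL of a 50 mg/mL aqueous solution: 7 doses on day 0 and 9 on days +1 to +3. Rectal temperature was recorded and readings >39.5 °C and >40.0 °C were counted on days +1 to +4.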

Influenza A virus [20] = experiment: as §2, with “at 8” for “at 7”, “day 2” for “day 3”; type: functional; how it was run: as §3
Influenza A virus [21] = experiment: as §2, with “ml at 8 mg/kg administered” for “ml at 7 mg/kg administered”, “on day 4 relative to” for “on day 3 relative to”; type: functional; how it was run: as §3
Influenza A virus [22] = experiment: as §2, with “at 16” for “at 7”, “day 2” for “day 3”; type: functional; how it was run: as §3
Influenza A virus [23] = experiment: as §2, with “at 16” for “at 7”; type: functional; how it was run: as §3
Influenza A virus [24] = experiment: as §2, with “ml at 16 mg/kg administered” for “ml at 7 mg/kg administered”, “on day 4 relative to” for “on day 3 relative to”; type: functional; how it was run: as §3
[25] = Solubility in water; type: physicochemical; conditions: buffer
[26] = Stability in unbuffered aqueous solutions at pH >6 assessed as compound hydrolysis; type: physicochemical; conditions: unbuffered aqueous solution
[27] = Stability in unbuffered aqueous solutions at pH >6 assessed as compound decarboxylation; type: physicochemical

For `NC(=O)c1ncn([C@@H]2O[C@H](CO)[C@@H](O)[C@H]2O)n1` [RIBAVIRIN], the zone of inhibition at 1000 µg/mL (Influenza A virus [1]) was 30 mm, the PDD50 (Influenza A virus [2]) was 2 µg/mL and the Activity (Mustela putorius furo [3]) was -4.5%. It also gave an Activity (Mustela putorius furo [4]) of -22.2%, an Activity (Mustela putorius furo [5]) of -20.1% and a T (Influenza A virus [6]) of over 39.5 °C. For the same compound, the Activity (Influenza A virus [7]) was under 4 HAU/ml, the Activity (Influenza A virus [8]) was under 4 HAU/ml and the Activity (Influenza A virus [9]) was under 4 HAU/ml. It also gave an Activity (Influenza A virus [10]) of under 4 HAU/ml, an Activity (Influenza A virus [11]) of 12 HAU/ml and an Activity (Influenza A virus [12]) of under 4 HAU/ml. For the same compound, the Activity (Influenza A virus [13]) was under 4 HAU/ml, the Activity (Influenza A virus [14]) was under 4 HAU/ml and the Activity (Influenza A virus [15]) was under 4 HAU/ml. For the same compound, the MCC at 72 h [16] was over 100 µg/mL.

Work on `CNC1=NC(=O)C(C(C)c2cn(C(=O)OCC(C)(C)N(C)C)c3ccccc23)S1.Cl` (racemic) yielded an Activity (Mustela putorius furo [5]) of -3.3%, an Activity (Mustela putorius furo [17]) of -0.4% and an Activity (Mustela putorius furo [18]) of -3.2%. It also gave a T (Influenza A virus [19]) of over 40 °C, an Activity (Influenza A virus [10]) of under 4 HAU/ml and an Activity (Influenza A virus [11]) of under 4 HAU/ml. For the same compound, the Activity (Influenza A virus [12]) was under 4 HAU/ml, the Activity (Influenza A virus [20]) was under 4 HAU/ml and the Activity (Influenza A virus [21]) was under 4 HAU/ml. The Activity (Influenza A virus [22]) was under 4 HAU/ml, the Activity (Influenza A virus [23]) was under 4 HAU/ml and the Activity (Influenza A virus [24]) was under 4 HAU/ml. The solubility [25] was “soluble”, the Stability [26] was “Unstable” and the Stability [27] was “Unstable”.
